For orientation: TGI means how far tumour growth fell short of that in controls. A word on the IC50: it is the concentration needed to halve the response being measured. Lower therefore signals greater potency in that assay.

Activity calls are given as the source filed them. The rule behind the calls is not given here.

Data set [1] in a line: Toxicity in fertilized chicken embryo assessed as mortality rate at 30 ug per egg, iv administered on day 11 measured on day 17 by CAM assay. As to conditions: in vivo, read-out: Activity. Type of data set: organism-based, Gallus gallus. The method, boiled down: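 Fertilized chicken eggs grafted on the CAM with HT-1080 cells (3.5 × 105/egg) received a 100 μL intravenous injection under the CAM on day 11. The drug was diluted in Cremophor EL/99% ethanol/PBS (1/1/14 v/v). Groups held 10–12 eggs and were incubated until day 17, when dead embryos and signs of toxicity were counted per group.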

Another data set deals with HT-1080. In words: Antitumor activity against human HT1080 cells xenografted in chicken chorioallantoic membrane assessed as inhibition of tumor growth at 30 ug per egg, iv administered on day 11 measured on day 17 by CAM assay. It counts as functional. The method, boiled down: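 HT-1080 fibrosarcoma cells (3.5 × 105/egg) were applied onto freshly exposed CAM of fertilized chicken eggs. On day 11, drug from a DMSO stock was diluted in Cremophor EL/99% ethanol/PBS (1/1/14 v/v) and 100 μL was injected into a vein under the CAM. Groups of 10–12 eggs were kept to day 17, embryos were euthanized at 4 °C for ≥4 h, and tumor wet weight was recorded.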
Background: Xenograft models place foreign cells or tissue in a host animal.

The test system of data set [2] is Jurkat. In words: Cell cycle arrest in human Jurkat E6-1 cells assessed as accumulation at G2/M phase at 0.60 uM after 24 hrs by FACS flow cytometry. Type of data set: functional. Summed up:
(§1)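 Jurkat E6 cells cultured in RPMI 1640 with 10% FBS at 37 °C, 5% CO2. Compounds serially diluted in medium, starting 50% above the M21 IC50. 4.0 × 10^5 cells were exposed for 24 h. Cells were washed with PBS, chicken red blood cells added as internal standard, and fixed in ice-cold EtOH. After 1 h on ice in PBS with 1 μg/mL DAPI, phase distribution was read by flow cytometry. DMSO-treated cells served as control.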
In general terms: A flow cytometer gives signals particle by particle.

The next data set concerns HT-29. In words: Cytotoxicity against human HT-29 cells after 48 hrs by SRB assay. It counts as functional, cell-based. To be noted: HT-29, 48 h. The method, boiled down:
(§2)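 NCI sulforhodamine B protocol. Cells were grown in high-glucose DMEM with 5% FBS and seeded per well at 4 × 10^3 (HT-29), 3.5 × 10^3 (M21) or 3 × 10^3 (MCF-7), then allowed 24 h to attach. Serial dilutions from 200 μM to 780 nM final were applied in DMSO <0.5% for 48 h. Cells were fixed with cold TCA (10% final) and stained with SRB, with absorbance read at 530–568 nm. Growth inhibition was computed against day-0 plates, giving the 50% inhibitory concentration. At least two experiments in triplicate, CV <10%.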
(In SRB staining, fixed cells bind dye roughly in proportion to their protein.)

Another data set concerns MCF7. In words: Cytotoxicity against human MCF7 cells after 48 hrs by SRB assay. To be noted: MCF7, 48 h. It counts as functional, cell-based. Summed up:
as §2

For data set [3], the system named is M21. In words: Induction of DNA damage response in human M21 cells assessed as phosphorylation of H2AX into gammaH2AX at IC50 after 24 hrs by DAPI staining-based immunofluorescence assay. It counts as functional, cell-based. Summed up: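 M21 cells (1 × 10^5) on fibronectin-coated coverslips, grown 24 h, then exposed to agent for 24 h at 37 °C; 0.5% DMSO control. Fixed with 3.7% formaldehyde and permeabilized with 0.1% saponin/3% BSA. Probed with mouse anti-H2AX pS139 antibody for 2 h at room temperature. Nuclei counterstained with DAPI; nuclear γH2AX foci viewed by epifluorescence microscopy.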

The test system of data set [4] is Jurkat. In words: Cell cycle arrest in human Jurkat E6-1 cells assessed as accumulation at G0/G1 phase at 0.60 uM after 24 hrs by FACS flow cytometry. Type of data set: functional. The method, boiled down:
as §1

Data set [5] relates to M21. In words: Cytotoxicity against human M21 cells after 48 hrs by SRB assay. It counts as functional, cell-based. As to conditions: M21, 48 h. The method, boiled down:
as §2

Data set [6] concerns Jurkat. In words: Cell cycle arrest in human Jurkat E6-1 cells assessed as accumulation at S phase at 0.60 uM after 24 hrs by FACS flow cytometry. Type of data set: functional. The method, boiled down:
(§3)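 Jurkat E6 cells grown in RPMI 1640 with 10% FBS at 37 °C, 5% CO2. Compounds were serially diluted in medium starting 50% above the M21 IC50. 4.0 × 10^5 cells were exposed for 24 h, then washed and spiked with chicken red blood cells as internal standard. Cells were fixed in ice-cold ethanol, stained with 1 μg/mL DAPI on ice for 1 h, and phase distribution was read by flow cytometry. The control was 0.5% DMSO.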

Data set [7] deals with Jurkat. Briefly: Cell cycle arrest in human Jurkat E6-1 cells assessed as accumulation at G2/M phase at 3.5 uM after 24 hrs by FACS flow cytometry. It counts as functional. The method, boiled down: as §3
The subject of data set [8] is Jurkat. In words: Cell cycle arrest in human Jurkat E6-1 cells assessed as accumulation at S phase at 3.5 uM after 24 hrs by FACS flow cytometry. Type of data set: functional. Summed up:
(§4)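 Jurkat E6 T-lymphoblasts in RPMI 1640 with 10% FBS, 37 °C, 5% CO2. […] Chicken red blood cells were added as internal standard. Cells were fixed in ice-cold EtOH and stained with 1 μg/mL DAPI on ice for 1 h before flow cytometry of phase distribution. Vehicle control was 0.5% DMSO.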

Data set [9] deals with Jurkat. Briefly: Cell cycle arrest in human Jurkat E6-1 cells assessed as accumulation at G0/G1 phase at 3.5 uM after 24 hrs by FACS flow cytometry. It counts as functional. Summed up: as §1
Data set [10] has as its system Jurkat. In words: Cell cycle arrest in human Jurkat E6-1 cells assessed as accumulation at S phase at 12 uM after 24 hrs by FACS flow cytometry. It counts as functional. The method, boiled down:
as §3

Data set [11] deals with Jurkat. In words: Cell cycle arrest in human Jurkat E6-1 cells assessed as accumulation at G0/G1 phase at 12 uM after 24 hrs by FACS flow cytometry. It counts as functional. Summed up: as §1
The test system of data set [12] is Jurkat. Briefly: Cell cycle arrest in human Jurkat E6-1 cells assessed as accumulation at G2/M phase at 12 uM after 24 hrs by FACS flow cytometry. It counts as functional. Summed up: as §1
Data set [13] relates to Jurkat. In words: Cell cycle arrest in human Jurkat E6-1 cells assessed as accumulation at G0/G1 phase at 25 uM after 24 hrs by FACS flow cytometry. It counts as functional. Summed up:
as §1

Data set [14] relates to Jurkat. Briefly: Cell cycle arrest in human Jurkat E6-1 cells assessed as accumulation at G2/M phase at 25 uM after 24 hrs by FACS flow cytometry. Type of data set: functional. Summed up: as §3
Data set [15] concerns Jurkat. In words: Cell cycle arrest in human Jurkat E6-1 cells assessed as accumulation at S phase at 25 uM after 24 hrs by FACS flow cytometry. Type of data set: functional. The method, boiled down: as §3
Data set [16] has as its system Jurkat. Briefly: Cell cycle arrest in human Jurkat E6-1 cells assessed as accumulation at S phase at 74 uM after 24 hrs by FACS flow cytometry. It counts as functional. The method, boiled down: as §4
For data set [17], the system named is Jurkat. In words: Cell cycle arrest in human Jurkat E6-1 cells assessed as accumulation at G2/M phase at 74 uM after 24 hrs by FACS flow cytometry. It counts as functional. Summed up:
as §3

Data set [18] relates to Jurkat. Briefly: Cell cycle arrest in human Jurkat E6-1 cells assessed as accumulation at G0/G1 phase at 74 uM after 24 hrs by FACS flow cytometry. Type of data set: functional. The method, boiled down:
as §1

Data set [19] deals with Jurkat. Briefly: Cell cycle arrest in human Jurkat E6-1 cells assessed as accumulation at G0/G1 phase at 22 uM after 24 hrs by FACS flow cytometry. Type of data set: functional. Summed up: as §1
The subject of data set [20] is Jurkat. In words: Cell cycle arrest in human Jurkat E6-1 cells assessed as accumulation at S phase at 22 uM after 24 hrs by FACS flow cytometry. Type of data set: functional. Summed up: as §3
The test system of data set [21] is Jurkat. Briefly: Cell cycle arrest in human Jurkat E6-1 cells assessed as accumulation at G2/M phase at 22 uM after 24 hrs by FACS flow cytometry. It counts as functional. The method, boiled down:
as §3

Regarding `CCCc1ccccc1OS(=O)(=O)c1ccc(NC(=O)NCC)cc1`, in data set [1], the mortality at 6 days came to 10%. Moreover, in the data set on HT-1080, the inhibition of tumour growth (TGI) turned out to be 65%. In addition, the Activity in the data set with Jurkat [2] came out at 7%; with Jurkat [4], 12%; with Jurkat [6] it was 81%. In addition, the IC50 with HT-29 stood at 2.4 µM; with MCF7, 1.3 µM; in the data set on M21 [5], 0.8 µM. In addition, the result with M21 [3] was Active.

For the compound `CCNC(=O)Nc1ccc(S(=O)(=O)Oc2ccc(O)cc2)cc1`, the Activity with Jurkat [7] came out at 16%; in the data set on Jurkat [8], 63%; with Jurkat [9] it was 21%. For the same compound, the IC50 in the data set with HT-29 was determined as 12 µM; in the data set with MCF7, 8 µM; in the data set with M21 [5], 4.3 µM.

As to `CCNC(=O)Nc1cccc(S(=O)(=O)Oc2ccccc2CC)c1`, the IC50 with HT-29 stood at 33 µM; in the data set with M21 [5] it was 30 µM. Besides, the Activity was 63% in the data set with Jurkat [10], 26% in the data set with Jurkat [11] and 11% in the data set on Jurkat [12]. The result with M21 [3] was Active.

On to `Cc1ccccc1NS(=O)(=O)c1cccc(NC(=O)NCCCCl)c1`, for which the concentration for half-maximal inhibition (IC50) in the data set with HT-29 was 42 µM; in the data set on MCF7 it was 52 µM; with M21 [5], 60 µM. In addition, the Activity in the data set on Jurkat [13] came out at 45%; in the data set on Jurkat [14] it was 17%; in the data set with Jurkat [15] it was 38%.

With `CCNC(=O)Nc1cccc(S(=O)(=O)Nc2ccccc2C)c1`, the Activity in the data set with Jurkat [16] is on record as 34%; in the data set with Jurkat [17], 20%; in the data set with Jurkat [18], 46%. The IC50 amounted to 102 µM with HT-29, 108 µM with MCF7 and 131 µM in the data set on M21 [5].

For `CCCc1ccccc1NS(=O)(=O)c1ccc(NC(=O)NCCCCl)cc1`, the results for the Activity with Jurkat [19], in the data set on Jurkat [20] and in the data set on Jurkat [21] were 36%, 41% and 23%, respectively. For the same compound, the figures for the half-inhibitory concentration (IC50) in the data set on HT-29, in the data set with MCF7 and with M21 [5] were 26 µM, 35 µM and 38 µM, respectively.

The values are drawn from ChEMBL document CHEMBL2163200, “Synthesis, biological evaluation, and structure-activity relationships of novel substituted N-phenyl ureidobenzenesulfonate derivatives blocking cell cycle progression in S-phase and inducing DNA double-strand breaks” (J Med Chem, 2012).
